The values below come from ChEMBL document CHEMBL1126251, “alpha-Methylated analogues of triiodothyroalkanoic acids: synthesis and biological activity” (J Med Chem, 1992).

Values joined by “and” are separate entries in the source; they are usually repeats but may differ in a detail not shown here. Equal values may be shown once.

Assay [1] in a line: Affinity to rat hepatic nuclei relative to L-T3 (Thyroid receptor). In a few lines:
(§1)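 Hepatic nuclear fraction from thyroidectomized rats in 0.25 M sucrose, 1.1 mM MgCl2, 2 mM EDTA, 5 mM DTT, 20 mM Tris pH 7.85 (83 μg DNA/mL). Incubated with [125I]-L-T3 (final 0.075 nM) and competitor at 0.025–100 nM, five to eight concentrations, quadruplicate. Nonspecific binding measured with 1 μM unlabeled T3. IC50 from Hill plot x-intercept; Ki calculated from IC50; relative affinity = Ki(L-T3)/Ki(analogue).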

Assay [2] is described as follows: In vitro concentration required to displace [125I]L-T3 from Thyroid receptor of rat hepatic nuclei. In a few lines: as §1
Assay [3] concerns the target T1, NADP-dependent malic enzyme (Rattus norvegicus) (UniProt P13697).
T1 sequence (whole entry): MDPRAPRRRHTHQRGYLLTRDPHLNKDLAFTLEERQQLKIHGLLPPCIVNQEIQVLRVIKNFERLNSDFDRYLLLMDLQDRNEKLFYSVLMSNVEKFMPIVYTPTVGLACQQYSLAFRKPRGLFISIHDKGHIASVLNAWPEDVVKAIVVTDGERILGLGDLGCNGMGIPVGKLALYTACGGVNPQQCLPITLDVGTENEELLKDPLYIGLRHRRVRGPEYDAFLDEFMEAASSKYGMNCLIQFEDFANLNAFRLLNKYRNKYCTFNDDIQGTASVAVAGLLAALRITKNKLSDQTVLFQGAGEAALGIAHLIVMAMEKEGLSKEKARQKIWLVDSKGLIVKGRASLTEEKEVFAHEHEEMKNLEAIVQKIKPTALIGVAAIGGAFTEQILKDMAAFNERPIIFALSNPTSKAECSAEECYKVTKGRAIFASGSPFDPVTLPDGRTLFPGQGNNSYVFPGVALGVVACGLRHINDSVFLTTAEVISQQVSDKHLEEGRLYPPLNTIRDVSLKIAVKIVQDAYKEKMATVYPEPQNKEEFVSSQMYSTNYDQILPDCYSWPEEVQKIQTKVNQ
Briefly: Effect on rat hepatic Malic enzyme activity relative to L-T3.

For assay [4], the species on record is Rattus norvegicus. Description: Affinity to rat hepatic nuclei relative to L-T3. Format: functional. In a few lines:
as §1

Assay [5] has as its target T1, NADP-dependent malic enzyme (Rattus norvegicus). Description: Effect on rat hepatic Malic enzyme activity 3 days after injection of 10e-5 mol/kg. In a few lines:
(§2)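 Liver homogenized in 0.25 M sucrose, 1 mM EDTA, 100 mM Tris pH 7.5, then spun at 2000g and 40000g to give cytoplasmic fraction. Malic enzyme activity followed as NADP+ reduction at 340 nm, normalized to Bradford protein. Reported as increase over vehicle controls, nmol/min per mg protein. Two rats per dose, duplicate assays.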

Assay [6] shares this target. Briefly: Effect on rat hepatic Malic enzyme activity 3 days after injection of 10e-6 mol/kg. In a few lines: as §2
The target in assay [7] is T2, Glycerol-3-phosphate dehydrogenase [NAD(+)], cytoplasmic (Rattus norvegicus) (UniProt O35077).
T2 sequence (whole entry): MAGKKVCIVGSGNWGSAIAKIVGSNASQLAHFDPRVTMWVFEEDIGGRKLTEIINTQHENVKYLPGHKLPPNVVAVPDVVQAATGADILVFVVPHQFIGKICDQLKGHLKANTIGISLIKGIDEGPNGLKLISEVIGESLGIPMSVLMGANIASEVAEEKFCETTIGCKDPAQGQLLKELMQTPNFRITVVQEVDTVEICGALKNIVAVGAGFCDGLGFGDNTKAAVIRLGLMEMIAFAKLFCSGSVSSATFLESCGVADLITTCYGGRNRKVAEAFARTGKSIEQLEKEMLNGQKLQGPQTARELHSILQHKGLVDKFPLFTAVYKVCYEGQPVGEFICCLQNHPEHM
Description: Effect on rat hepatic glycerophosphate dehydrogenase alpha (GPD) activity relative to L-T3.

The target in assay [8] is T2, Glycerol-3-phosphate dehydrogenase [NAD(+)], cytoplasmic (Rattus norvegicus). Briefly: Effect on rat hepatic glycerophosphate dehydrogenase alpha (GPD) activity 3 days after injection of 10e-6 mol/kg.
Assay [9] can be described thus: (§3) In vitro concentration required to displace [125I]L-T3 from rat hepatic nuclei.
Assay [10] has as its system Rattus norvegicus. Description: Effect on the plasma cholesterol levels after subcutaneous administration of 4 nmol/kg in Dawley rats. Format: functional. In a few lines:
(§4)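 Normal Sprague-Dawley rats (265 ± 10 g) on pellet diet with 2% cholesterol and 1% cholic acid for 7 days, given daily subcutaneous injections at 4–16 nmol/kg. Five rats per group; values in mg/dL ± SD. Significance tested against vehicle-treated cholesterol-diet controls.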

Assay [11] deals with Rattus norvegicus. Description: Effect on the plasma cholesterol levels after subcutaneous administration of 8 nmol/kg in Dawley rats. Format: functional. Set-up: unit: mg/dL. In a few lines:
as §4

The species named for assay [12] is Rattus norvegicus. Described as §3. Format: functional, organism-based. In a few lines: as §1
Assay [13] addresses T2, Glycerol-3-phosphate dehydrogenase [NAD(+)], cytoplasmic (Rattus norvegicus). Briefly: Effect on rat hepatic alpha-glycerophosphate dehydrogenase (GPD) activity relative to L-T3.
For assay [14], the target named is T1, NADP-dependent malic enzyme (Rattus norvegicus). Briefly: Effect on rat hepatic malic enzyme(ME) activity 3 days after injection of 10e-6 mol/kg. In a few lines:
as §2

Assay [15] concerns the target T2, Glycerol-3-phosphate dehydrogenase [NAD(+)], cytoplasmic (Rattus norvegicus). Briefly: Effect on rat hepatic alpha-glycerophosphate dehydrogenase (GPD) activity 3 days after injection of 10e-5 mol/kg.
Assay [16] shares this target. Description: Effect on rat hepatic alpha-glycerophosphate dehydrogenase (GPD) activity 3 days after injection of 10e-6 mol/kg.
Assay [17] addresses T1, NADP-dependent malic enzyme (Rattus norvegicus). Briefly: Effect on rat hepatic malic enzyme(ME) activity relative to L-T3.
The subject of assay [18] is Rattus norvegicus. Description: Effect on the plasma cholesterol levels after subcutaneous administration of 16 nmol/kg in Dawley rats. Format: functional. In a few lines: as §4
Assay [19] deals with Rattus norvegicus. Description: Effect on the plasma cholesterol levels after subcutaneous administration of 16 nmol/kg in Dawley rats. p < 0.01. Format: functional. In a few lines:
as §4

With `CC(N)(Cc1cc(I)c(Oc2cc(I)c(O)c(I)c2)c(I)c1)C(=O)O` (stereo not given), the Relative affinity in [1] stood at 2%. This compound yielded a Ki in assay [2] of 63.3 nM.

Take `CC(Cc1cc(I)c(Oc2ccc(O)c(I)c2)c(I)c1)C(=O)O` (racemic): the figures for the L-T3 in assay [3] and in assay [7] were 62% and 77%, respectively. Further, in the assay filed under Rattus norvegicus [4], the T3 turned out to be 61%. Besides, the ME increase (nM min-1 mg-1) in [5] turned out to be 18.6; in [6] it was 13.1. For the same compound, the GDPactivity (nM min-1 mg-1) in assay [8] is 7.8 and 12.1. Besides, in assay [9], the Ki amounted to 2.56 nM.

Consider `CC(Cc1cc(I)c(Oc2cc(I)c(O)c(I)c2)c(I)c1)C(=O)O` (racemic), for which the L-T3 was 42% in assay [3] and 36% in assay [7]. The compound also registered a T3 in the assay listed under Rattus norvegicus [4] of 12%. In addition, the ME increase (nM min-1 mg-1) in assay [5] is 14.7; in assay [6] it was 6.8. In [9], this compound yielded a Ki of 13 nM.

As to `CC(C(=O)O)c1cc(I)c(Oc2ccc(O)c(I)c2)c(I)c1` (racemic) [listing 1 of 2 here], the Activity was determined as 259 in the assay on Rattus norvegicus [10] and 216 in the assay with Rattus norvegicus [11]. The compound also registered a T3 in the assay filed under Rattus norvegicus [4] of 17%. This compound came in with a Ki in the assay listed under Rattus norvegicus [12] of 9.03 nM.

Consider `CC(C(=O)O)c1cc(I)c(Oc2ccc(O)c(I)c2)c(I)c1` (racemic) [listing 2 of 2 here], for which the L-T3 in assay [13] worked out at 31%; in assay [17], 41%. Also, the values for the ME increase (nM min-1 mg-1) in assay [14] and in assay [3] were 5.6 and 15.5, respectively. Besides, the GDP activity (nM min-1 mg-1) stood at 6.6 in assay [15] and 1.5 in [16].

Turning to `CC(C(=O)O)c1cc(I)c(Oc2ccc(O)c(I)c2)c(I)c1` (stereo in doubt), the Activity came to 262 in the assay with Rattus norvegicus [10], 147 in the assay on Rattus norvegicus [11] and 119 with Rattus norvegicus [18].

As to `N[C@@H](Cc1cc(I)c(Oc2ccc(O)c(I)c2)c(I)c1)C(=O)O` [LIOTHYRONINE], the Activity with Rattus norvegicus [10] amounted to 251; with Rattus norvegicus [11], 138; with Rattus norvegicus [18], 101. The L-T3 in [3] and in assay [7] was 100% in each case. Also, the T3 in the assay listed under Rattus norvegicus [4] is given as 100%. Moreover, the ME increase (nM min-1 mg-1) was determined as 31.8 in assay [5] and 19.5 in [6]. In addition, in assay [8], the GDPactivity (nM min-1 mg-1) is 7.5 and 18.3.

`O=C(O)CCc1cc(I)c(Oc2ccc(O)c(I)c2)c(I)c1` [THYROPROPIC ACID]: the figures for the L-T3 in [3] and in [7] were 36% and 43%, respectively. Further, the values for the Activity with Rattus norvegicus [11] and in the assay on Rattus norvegicus [19] were 285 and 202, respectively. Besides, the ME increase (nM min-1 mg-1) in assay [5] stood at 12.9; in assay [6], 5.5.

Take `O=C(O)Cc1cc(I)c(Oc2ccc(O)c(I)c2)c(I)c1` [TIRATRICOL]: the L-T3 in assay [13] and in assay [17] was 69% in each case. Also, the ME increase (nM min-1 mg-1) in assay [14] came out at 13; in assay [3], 22.5. Moreover, the GDP activity (nM min-1 mg-1) in assay [15] was 12.9; in [16] it was 4.8. Moreover, in the assay filed under Rattus norvegicus [4], the T3 is 199%.

The Ki is a measure of affinity in units of concentration, obtained from inhibition or displacement.
